Measurements taken from ChEMBL document CHEMBL4251717, “Bioactive α-Pyrone Derivatives from the Endolichenic Fungus Dothideomycetes sp. EL003334” (J Nat Prod, 2018).
Calls of active or inactive are those of the source. The rule behind the calls is not given here.

How the values were obtained:
[1] = tested on: BV-2; assay: Cytotoxicity against […] BV2 cells assessed as reduction in cell viability up to 80 uM after 24 hrs by MTT assay; assay type: cell-based; conditions: bv-2, 24 h
Summary of the method: (§1)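 BV2 cells (1 × 10^5 cells/well) exposed to compound for 24 h, at concentrations up to 80 μM. MTT added to 0.5 mg/mL final for 3 h. Formazan dissolved in acidic 2-propanol and read at 540 nm. Untreated cells set as 100% viability.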

[2] = tested on: BV-2; assay: Inhibition of COX2 protein expression level in LPS-induced […] BV2 cells preincubated for 3 hrs followed by LPS stimulation measured after 24 hrs by Western blot analysis; assay type: functional, cell-based
Summary of the method: (§2)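 BV2 cells pretreated 3 h with compound, then LPS (1 μg/mL) for 24 h. Cells lysed in 20 mM Tris-HCl pH 7.4 with protease inhibitors. Protein quantified by Lowry. Equal protein run on 7.5% and 12% SDS-PAGE, transferred to nitrocellulose and probed with anti-iNOS, anti-COX-2 and anti-actin antibodies, ECL detection.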

[3] = tested on: BV-2; assay: Antiinflammatory activity in LPS-induced […] BV2 cells assessed as inhibition of IL-1beta mRNA expression level preincubated for 3 hrs followed by LPS stimulation measured after 6 hrs by qRT-PCR analysis; assay type: functional, cell-based
Summary of the method: (§3)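 BV2 microglia in DMEM with 10% heat-inactivated FBS, penicillin/streptomycin and 2 mM L-glutamine, 37 °C, 5% CO2. Cells incubated with compound for 3 h, then LPS (1 μg/mL) for 6 h. Il1b, Il6 and Tnf mRNA measured by RT-qPCR with GAPDH as endogenous control. Relative expression by comparative Ct (2−ΔΔCt). Mean of three independent experiments.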

[4] = tested on: BV-2; assay: Inhibition of iNOS protein expression level in LPS-induced […] BV2 cells preincubated for 3 hrs followed by LPS stimulation measured after 24 hrs by Western blot analysis; assay type: functional, cell-based; summary of the method: as §2
[5] = tested on: BV-2; assay: Antiinflammatory activity in […] BV2 cells assessed as inhibition of LPS-induced PGE2 production preincubated for 3 hrs followed by LPS stimulation measured after 24 hrs by ELISA; assay type: functional, cell-based
Summary of the method: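 Pretreatment of BV2 cells with compound for 3 h, then LPS (1 μg/mL) stimulation for 24 h. PGE2 in culture medium measured by ELISA/enzyme immunoassay kit.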

[6] = tested on: BV-2; assay: Cytotoxicity against […] BV2 cells assessed as reduction in cell viability up to 40 uM after 24 hrs by MTT assay; assay type: cell-based; conditions: bv-2, 24 h; summary of the method: as §1
[7] = tested on: BV-2; assay: Antiinflammatory activity in LPS-induced mouse BV2 cells assessed as inhibition of TNF-alpha mRNA expression level preincubated for 3 hrs followed by LPS stimulation measured after 6 hrs by qRT-PCR analysis
[8] = tested on: BV-2; assay: Antiinflammatory activity in LPS-induced […] BV2 cells assessed as inhibition of IL-6 mRNA expression level preincubated for 3 hrs followed by LPS stimulation measured after 6 hrs by qRT-PCR analysis; assay type: functional, cell-based; summary of the method: as §3
[9] = tested on: BV-2; assay: Antiinflammatory activity in […] BV2 cells assessed as inhibition of LPS-induced NO production preincubated for 3 hrs followed by LPS stimulation measured after 24 hrs by Griess assay; assay type: functional, cell-based
Summary of the method: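 BV2 cells pretreated with compound for 3 h, then LPS (1 μg/mL) for 24 h. Nitrite in conditioned medium taken as NO indicator. Supernatant mixed 1:1 with Griess reagent (0.1% N-(1-naphthyl)ethylenediamine, 1% sulfanilamide in 5% phosphoric acid), 10 min at room temperature. A540 read. Concentration from a sodium nitrite standard curve made in phenol red-free DMEM. IC50 reported.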

IC50 ([9]; Mus musculus) [µM]	Structure (SMILES)	Activity [1]	inhibition [2]	inhibition [3]	inhibition [4]	inhibition [5]	Activity [6]	inhibition [7]	inhibition [8]	inhibition [9]
15	CCCCCCCC[C@H](O)c1cc(OC)c(CO)c(=O)o1	Toxic	Dose-dependent effect	Dose-dependent effect	Dose-dependent effect	Dose-dependent effect	Non-Toxic	Dose-dependent effect	Dose-dependent effect	–
–	COc1cc([C@@H](O)CCCCCC[C@@H](C)O)oc(=O)c1CO	–	–	–	–	–	–	–	–	inactive
